In ChEMBL document CHEMBL1134670, “Synthesis and cytotoxicity on sensitive and doxorubicin-resistant cell lines of new pyrrolo[2,1-c][1,4]benzodiazepines related to anthramycin” (J Med Chem, 2001):

What was measured:
[1] = test system: HCT-15; assay: In vitro cytotoxicity expressed as concentration that inhibits 50% of HCT 15 (colon) sensitive variant cell proliferation; type: functional, cell-based; settings: Homo sapiens
In short: (§1)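 Cells were kept at 37 °C in sealed dishes of MEM with 10% heat-inactivated FCS plus glutamine, penicillin, streptomycin and gentamycin. […] Cells were plated at 10 000 cells/mL for 24 h, then given nine concentrations from 10^-5 to 10^-9 M. Growth was read by MTT colorimetric assay.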

[2] = (§2) In vitro cytotoxicity expressed as concentration that inhibits 50% of J82 (bladder) resistant variant cell proliferation; type: functional; settings: Homo sapiens; in short: as §1
[3] = as §2; type: functional; settings: Homo sapiens; in short: as §1; remark: listed apart in the source
[4] = test system: K562; assay: In vitro cytotoxicity expressed as concentration that inhibits 50% of K562R (resistant clone) cell proliferation; type: functional, cell-based; settings: Homo sapiens
[5] = test system: K562; assay: In vitro cytotoxicity expressed as concentration that inhibits 50% of K562S (sensitive clone)cell proliferation; type: functional, cell-based; settings: Homo sapiens
[6] = test system: LoVo; assay: In vitro cytotoxicity expressed as concentration that inhibits 50% of LoVo (colon) resistant cell proliferation; type: functional, cell-based; settings: Homo sapiens; in short: as §1
[7] = test system: T-24; assay: In vitro cytotoxicity expressed as concentration that inhibits 50% of T24 (bladder) resistant variant cell proliferation; type: functional, cell-based; settings: Homo sapiens; in short: as §1
[8] = test system: U373 MG; assay: In vitro cytotoxicity expressed as concentration that inhibits 50% of U373 (glioblastoma) sensitive variant cell proliferation; type: functional, cell-based, U-373MG ATCC; settings: Homo sapiens; in short: as §1
[9] = In vitro cytotoxicity expressed as concentration that inhibits 50% of U373 (glioblastoma) resistant variant cell proliferation; type: functional, cell-based, U-373MG ATCC; settings: Homo sapiens, U373 MG; in short: as §1
[10] = test system: U-87 MG; assay: In vitro cytotoxicity expressed as concentration that inhibits 50% of U87 (glioblastoma) resistant variant cell proliferation; type: functional, cell-based, U-87MG ATCC; settings: Homo sapiens; in short: as §1
[11] = test system: U-87 MG; assay: In vitro cytotoxicity expressed as concentration that inhibits 50% of U87 (glioblastoma) sensitive variant cell proliferation; type: functional, cell-based, U-87MG ATCC; settings: Homo sapiens; in short: as §1
[12] = test system: Vero; assay: In vitro cytotoxicity expressed as conc. that inhibits 50% of VERO(monkey kidney) cell proliferation; type: functional, cell-based; settings: Chlorocebus sabaeus
In short: (§3)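 KB and VERO monolayers in medium 199 with 10% newborn calf serum, 12 × 10^4 cells seeded per well. Serial dilutions from a DMSO or water stock were added at seeding, with final DMSO below 1%. Cultures were held 48 h at 37 °C in 5% CO2. Viability was then measured after 18 h in neutral red medium, SDS lysis and dye absorbance at 540 nm.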

[13] = test system: HCT-15; assay: In vitro cytotoxicity expressed as concentration that inhibits 50% of HCT 15 (colon) resistant variant cell proliferation; type: functional, cell-based; settings: Homo sapiens; in short: as §1
[14] = test system: HCT-116; assay: In vitro cytotoxicity expressed as concentration that inhibits 50% of HCT(human colon carcinoma)116 cell proliferation; type: functional, cell-based
[15] = species: Homo sapiens; assay: In vitro cytotoxicity expressed as conc. that inhibits 50% of KB (human) cell proliferation; type: functional; in short: as §3
[16] = test system: LoVo; assay: In vitro cytotoxicity expressed as concentration that inhibits 50% of LoVo (colon) sensitive variant cell proliferation; type: functional, cell-based; settings: Homo sapiens; in short: as §1
[17] = test system: T-24; assay: In vitro cytotoxicity expressed as concentration that inhibits 50% of T24 (bladder) sensitive variant cell proliferation; type: functional, cell-based; settings: Homo sapiens; in short: as §1
[18] = In vitro cytotoxicity expressed as concentration that inhibits 50% of J82 (bladder) sensitive variant cell proliferation; type: functional; settings: Homo sapiens; in short: as §1
[19] = test system: K562; assay: In vitro cytotoxicity expressed as concentration that inhibit 50% of K562R (resistant clone) cell proliferation; type: functional, cell-based; settings: Homo sapiens

CO[C@H]1Nc2cc3c(cc2C(=O)N2C=C(/C=C/C(=O)N(C)C)C[C@@H]12)OCO3
IC50 [1]: 8 nM
IC50 [2]: 10 nM
IC50 [3]: 10 nM
IC50 [4]: 30 nM
IC50 [5]: 50 nM
IC50 [6]: 9 nM
IC50 [7]: 10 nM
IC50 [8]: 30 nM
IC50 [9]: 37 nM
IC50 [10]: 38 nM
IC50 [11]: 40 nM
IC50 [12]: 20 nM
IC50 [13]: 7 nM
IC50 [14]: 20 nM
IC50 [15]: 5 nM
IC50 [16]: 9 nM
IC50 [17]: 10 nM

COc1cccc2c1C(=O)c1c(O)c3c(c(O)c1C2=O)C[C@@](O)(C(=O)CO)C[C@@H]3O[C@H]1C[C@H](N)[C@H](O)[C@H](C)O1 [DOXORUBICIN]
IC50 [1]: 50 nM
IC50 [2]: > 10000 nM
IC50 [18]: 30 nM
IC50 [4]: 7000 nM
IC50 [5]: 50 nM
IC50 [6]: 80 nM
IC50 [7]: > 10000 nM
IC50 [8]: 10 nM
IC50 [9]: 130 nM
IC50 [10]: 140 nM
IC50 [11]: 60 nM
IC50 [12]: 5000 nM
IC50 [13]: 80 nM
IC50 [15]: 100 nM
IC50 [16]: 8 nM
IC50 [17]: 20 nM

CO[C@H]1Nc2ccccc2C(=O)N2C=C(/C=C/C(=O)N(C)C)C[C@@H]12
IC50 [19]: 120 nM
IC50 [5]: 85 nM
IC50 [12]: 75 nM
IC50 [14]: 50 nM
IC50 [15]: 86 nM

CO[C@@]12[C@H](COC(N)=O)C3=C(C(=O)C(C)=C(N)C3=O)N1C[C@@H]1N[C@@H]12 [MITOMYCIN]
IC50 [15]: 500 nM

CN(C)C(=O)/C=C/C1=CN2C(=O)c3cc4c(cc3NC(S(=O)(=O)O)[C@@H]2C1)OCO4 (some centres not stated) [SODIUM BISULFITE ADDUCT]
IC50 [12]: 50 nM
IC50 [14]: 25 nM
IC50 [15]: 50 nM
